# Laboratory results taken from PubChem BioAssay AID2541 (The Scripps Research Institute Molecular Screening Center, 2010).
# Calls of active or inactive are those of the source.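 Rule for the calls: active = inhibition of at least 50%; inactive = inhibition below 50%.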
# Biological target: NADPH oxidase 1 (Homo sapiens) (UniProt Q9Y5S8)
# Experiment: cellular NOX1 ROS production inhibition – luminescence, HT29 cells, confirmation (AID 2541)
# Conditions: luminol ROS chemiluminescence, 1 h, at 3.3 µM, active compounds read high
# Procedure, shortened: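 Assay system: HT29 colon epithelial cell line with endogenous NOX1. Also added: luminol plus HRP. Doses: one dose of 3.3 µM. Incubation: 1 h compound pre-incubation before luminol/HRP addition. Technique: luminol chemiluminescence of intracellular ROS. Measure: percent inhibition of ROS luminescence signal. Replicates: triplicate wells per compound.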
# Chain of NADPH oxidase 1 (Homo sapiens) (Q9Y5S8 whole entry, looked up): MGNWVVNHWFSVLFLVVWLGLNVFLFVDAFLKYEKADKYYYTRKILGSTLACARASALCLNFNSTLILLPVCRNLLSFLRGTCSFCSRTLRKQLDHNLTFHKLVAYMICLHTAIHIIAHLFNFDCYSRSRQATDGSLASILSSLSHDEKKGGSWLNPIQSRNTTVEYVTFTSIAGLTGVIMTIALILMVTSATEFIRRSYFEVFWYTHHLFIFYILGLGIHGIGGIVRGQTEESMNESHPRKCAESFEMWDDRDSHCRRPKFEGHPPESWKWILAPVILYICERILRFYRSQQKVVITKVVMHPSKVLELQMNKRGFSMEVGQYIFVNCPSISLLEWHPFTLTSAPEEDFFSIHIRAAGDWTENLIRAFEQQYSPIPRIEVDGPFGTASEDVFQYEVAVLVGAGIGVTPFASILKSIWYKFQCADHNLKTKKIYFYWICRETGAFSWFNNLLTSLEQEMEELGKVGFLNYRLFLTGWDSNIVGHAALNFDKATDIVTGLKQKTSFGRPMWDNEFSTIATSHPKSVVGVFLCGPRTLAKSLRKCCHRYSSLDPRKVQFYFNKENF
row,inhibition,Compound
1,74.1%,COC(=O)c1sccc1-c1ccc(CN2CCCc3cc(OC)ccc32)o1
2,88.4%,S=C(NNc1nccc(-c2cccnc2)n1)Nc1ccccc1
3,81.8%,CC(C)(C)c1csc(NNC(=O)c2ccc(Cl)cc2)n1
4,78.4%,Nc1nc(NCc2ccccc2OC(F)(F)F)n[nH]1
5,74.1%,Nc1nc(NCc2c(Cl)cccc2Oc2ccccc2)n[nH]1
6,85.4%,O=S(=O)(Nc1ccc(N2CCCCC2)cc1)c1ccccc1
7,86.9%,FC(F)(F)c1ccc2c(c1)Nc1ccccc1S2
8,-5.1% (inactive),CCn1c(-c2cc(-c3ccccc3)sc2N)n[nH]c1=S
9,84.1%,COc1cc(-c2nc(-c3ccccc3)c(-c3ccccc3)[nH]2)ccc1O
10,76.7%,O=C(N/N=C/c1ccc(O)cc1)N/N=C/c1ccc(O)cc1
11,33.3% (inactive),CSC1=NS(=O)(=O)c2c(C)nn(C)c2S1
12,70.8%,S=c1[nH]cc(-c2ccc(Br)cc2)[nH]1
13,16% (inactive),CCOC(=O)c1nsc(/C(C)=N/Nc2ccccc2)c1N
14,23.7% (inactive),CCN(CC)c1ccc(N=C2C=CC(=O)c3ccccc32)c(C)c1
15,93%,COc1cc2ncnc(NNS(=O)(=O)c3cc(C)c(Cl)cc3C)c2cc1OC
16,90.2%,CN(C)c1ccc(NC(=O)Nc2ccc(OCc3ccccc3)cc2)cc1
17,-0.1% (inactive),O=[N+]([O-])c1cc(C(F)(F)F)cc([N+](=O)[O-])c1Sc1ncc2ccccn12
18,95.7%,O=c1[nH]c2ccsc2c(=O)n1CCO
19,-41.4% (inactive),CCS(=O)(=O)c1ccc(O)c(NC(=O)c2ccccc2C(=O)O)c1
20,77.2%,Cn1cnc(S(=O)(=O)Nc2ccc(N3CCCCC3)cc2)c1
21,75%,COc1ccc(N(C)CC(=O)O)c(C(=O)O)c1
22,72.9%,CCOC(=O)C1=C(Nc2ccc(OC(C)=O)cc2)C(=O)N(C(C)(C)C)C1
23,88.1%,COc1ccc(C(=O)NNc2c([N+](=O)[O-])cc(C(F)(F)F)cc2[N+](=O)[O-])cc1
24,63.7%,COC(=O)C1=C(Nc2ccc(O)cc2)CSC1

row,inhibition,Compound
1,26.5% (inactive),COc1ccc2c(c1)CCCN2Cc1c[nH]c2ccccc12
2,59.2%,CC(=O)c1ccc(NCN2C(=O)/C(=C\N(C)C)NC2=S)cc1
3,-27.6% (inactive),CC(=O)/C(C=Nc1cc(C)c(O)c(Cl)c1)=C(\C)O
4,75.9%,CC(=O)Oc1ccc(OC(C)=O)c2c1[C@@H]1C=C[C@H]2CC1
5,65.4%,CCC(=O)Nc1ccc2c(c1)N(CC)C(C)(C)CC2C (stereo unspecified)
6,56.3%,O=c1c(Cl)c2oc3ccccc3nc-2c2ccccc12
7,92.8%,O=C(NNc1c([N+](=O)[O-])cc(C(F)(F)F)cc1[N+](=O)[O-])c1ccco1
8,89.2%,COc1cccc(NC(=S)NNc2ccc([N+](=O)[O-])cc2)c1
9,63.2%,Cc1ccc(SC#N)c(N)n1
10,89%,Cc1cc(Cl)ccc1NC(=S)NNC(=S)Nc1ccc(F)cc1
11,-39.8% (inactive),c1ccc2c(c1)NC(c1ccc3c(c1)OCO3)O2 (stereo unspecified)
12,74.3%,NS(=O)(=O)c1ccc(NNC(=O)c2c(F)cccc2Cl)cc1
13,100%,CN(NC=C(C#N)C#N)c1ccccc1[N+](=O)[O-]
14,54.9%,Cc1ccccc1C(=O)Oc1ccc(-c2csnn2)cc1
15,92.4%,COc1ccccc1NNC(=O)c1cc(C(C)(C)C)nn1Cc1ccccc1
16,88.8%,COc1ccc(Cl)cc1NC(=O)Nc1ccc(N(C)C)cc1
17,9.8% (inactive),O=c1[nH][nH]c2cccc(F)c12
18,103%,N#Cc1c(N)sc2c1CCc1ccccc1-2
19,71.9%,O=C(Oc1ccccc1N1CCOCC1)c1cccnc1Oc1ccccc1
20,73.6%,Nc1nc(Nc2ccccc2)n[nH]1
21,43.9% (inactive),COc1ccc(OC)c(S(=O)(=O)c2ccc([N+](=O)[O-])cc2Cl)c1
22,87.5%,CCOC(=O)C(=CNNc1ccnc2cc(Cl)ccc12)C(=O)OCC
23,81.7%,CCC(=O)N1c2cc(Cl)ccc2-n2c(nn(C(=O)CC)c2=O)N1C(=O)CC
24,79.7%,c1ccc2c(c1)Nc1nc3ccccc3nc1N2

row,inhibition,Compound
1,84.3%,O=C(Oc1ccccc1N1CCCCC1)c1sc2ccccc2c1Cl
2,-17.1% (inactive),Cc1oc(-c2ccc(Cl)cc2)cc1C(=O)O/N=C(\N)Cc1nc2cccnc2n1C1CC1
3,11.1% (inactive),O=C1c2ccccc2C(=O)N1CNc1ccc(N2CCOCC2)cc1
4,76.1%,CC(C)C(=O)NNc1nc2c(c(=O)n(C)c(=O)n2C)n1Cc1ccc(Cl)cc1
5,101%,Cc1nc(C(F)(F)F)c(C(=O)NNc2ncc(C(F)(F)F)cc2Cl)s1
6,89.3%,CC[n+]1c(C)csc1Nc1ccc(N2CC(C)OC(C)C2)cc1 (stereo unspecified)
7,60.4%,O=C1C=C(I)C(=O)C=C1I
8,30.4% (inactive),O=C(Oc1cccc2[nH]ccc12)c1ccc(C(F)(F)F)cc1
9,78.6%,Nc1nc(NCc2ccccn2)n[nH]1
10,17.8% (inactive),Cc1ccc(NCN2C(=O)c3ccc([N+](=O)[O-])cc3C2=O)cc1
11,61.5%,CC1(C)CC(Nc2ccc(Nc3ccccc3)cc2)CC(C)(C)N1
12,59.5%,CC1CN(c2ccc(NC(=S)NN)cc2)CC(C)O1 (stereo unspecified)
13,102%,Cc1cc(S(=O)(=O)NNc2ncnc3c2cnn3C)c(C)cc1Cl
14,6.3% (inactive),Cn1ncc(C(=O)NC(=O)Nc2ccc(F)cc2)c1[N+](=O)[O-]
15,29% (inactive),O=c1c2c(-c3ccc([N+](=O)[O-])cc3)onc2n(-c2ccccc2)c(=O)n1-c1ccccc1
16,70.1%,COCCCNC(=S)NNC(=S)Nc1ccccc1
17,63.1%,ON/C=N/c1nnc(C(F)(F)F)s1
18,95%,O=C(Oc1ccccc1N1CCCCC1)c1ccco1
19,70.5%,COc1cc2ncnc(NNC(=O)c3cccs3)c2cc1OC
20,78.9%,COc1cccc(NC(=S)NNC(=S)NC2CC3CCC2C3)c1 (stereo unspecified)
21,81.5%,CCOc1ccccc1Nc1n[nH]c(=S)s1
22,108%,Cc1cc(C(=O)NNc2cc(Cl)ccc2Cl)no1
23,73.6%,CN(C)c1ccc(/C=N/Nc2c(Cl)cncc2Cl)cc1
24,44.1% (inactive),COc1cccc(C(=O)CSc2nsc(SCC(=O)c3cccc(OC)c3)c2C#N)c1

row,inhibition,Compound
1,11.4% (inactive),CC(C)(C)c1cc2nc(C(F)(F)F)cc(NNC(=O)Nc3ccc(OC(F)(F)F)cc3)n2n1
2,76.9%,Cc1cc(Br)c(NC(=S)NNc2ccccc2)c(Br)c1
3,56.4%,O=C(Nc1ccc(Cl)cc1)Oc1ccccc1N1CCSCC1
4,74.4%,Cc1cc(C)cc(NC(=O)Nc2ccc(N3CCCCC3)cc2)c1
5,73.9%,O=C(Nc1ccc(N2CCCCC2)cc1)Nc1ccccc1OC(F)(F)F
6,37% (inactive),CCN(CC)c1ccc(NC(=O)C2CCCCC2)c(N(CC)CC)n1
7,71%,Cc1cc(S(=O)(=O)NNc2ncnc3cc(C(C)(C)C)sc23)c(C)cc1Cl
8,58.8%,O=[N+]([O-])c1cc(C(F)(F)F)ccc1Oc1ccc(-c2nnco2)cc1
9,51.6%,COc1ccc(OC(=O)c2ccc3ncccc3c2)cc1
10,81.6%,Cc1csc2ncnc(NNS(=O)(=O)c3cc(C(F)(F)F)cc(C(F)(F)F)c3)c12
11,14% (inactive),CCC1=Nc2cccc3cccc(c23)N1
12,-22.8% (inactive),O=C(Nc1ccc(Cl)cc1Cl)c1cc([N+](=O)[O-])cc2c1-c1ccc([N+](=O)[O-])cc1C2=O
13,-32.2% (inactive),CCC(CO)Nc1nc2c([nH]1)c(=O)n(C)c(=O)n2C (stereo unspecified)
14,37.1% (inactive),CCN(CC)c1ccc(NC(=O)c2c(F)cccc2F)c(N(CC)CC)n1
15,10.4% (inactive),CC1=CC(=O)C(CCC2=CC(=O)C(C)=CC2=O)=CC1=O
16,48.3% (inactive),CN(C)c1ccc(NC(=O)Nc2cccs2)cc1
17,96.6%,O=c1[nH]nc(N2CCSCC2)[nH]1
18,97.5%,Cc1noc(C)c1C(=O)Nc1ccc(N2CCOCC2)nc1N1CCOCC1
19,88.9%,Cn1nc(-c2ccccc2)c(O)c(N=Nc2ccccc2)c1=O
20,87.8%,O=C(Oc1ccccc1N1CCOCC1)c1cccs1
21,78%,O=C(NNc1c([N+](=O)[O-])cc(C(F)(F)F)cc1[N+](=O)[O-])c1ccccc1-n1cccc1
22,11.1% (inactive),O=C1C=CC(=O)N1CCc1ccccc1
23,62.5%,O=C(O)/C(=N/Nc1ccccc1O)c1ccccc1
24,29.6% (inactive),Nc1nc2[nH]c(=S)[nH]c2c(=O)[nH]1
